Measurements from ChEMBL document CHEMBL1649161, “Pharmacokinetics of EDP-420 after ascending single oral doses in healthy adult volunteers” (Antimicrob Agents Chemother, 2009).
≈ marks a conversion by molar mass, not a printed value.

Legend:
[1] = AUC (0 to infinity) in healthy human plasma at 1200 mg, po administered as single dose measured after 120 hrs; type: ADME, organism-based; design: dose 1200 mg, route oral, time infinity
Method in brief: (§1)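 Healthy adults (6 per dose group) received a single oral suspension after an 8-h fast, with food withheld 4 h. EDTA blood was drawn predose to 120 h. Plasma was protein-precipitated with ACN and assayed by LC-MS/MS (clarithromycin internal standard; range 1–1,000 ng/ml). AUC0-last was computed by linear-up/log-down trapezoid; AUC0-∞ added Clast/λz. Values are noncompartmental means.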

[2] = AUC (0 to last) in healthy human plasma at 200 mg, po administered as single dose measured after 120 hrs; type: ADME, organism-based; design: dose 200 mg, time 0 - last, route oral; method in brief: as §1
[3] = Cmax in healthy human plasma at 100 mg, po administered as single dose measured after 120 hrs; type: ADME, organism-based; design: dose 100 mg, route oral
Method in brief: (§2)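 Healthy adults (n = 6 per dose) took a single oral suspension fasted (8 h before, 4 h after). Plasma was sampled from 0.25 to 120 h postdose and quantified by validated LC-MS/MS after acetonitrile precipitation (LLOQ 1 ng/ml). Cmax was read directly from observed concentration–time data; the group mean was reported.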

[4] = Cmax in healthy human plasma at 400 mg, po administered as single dose measured after 120 hrs; type: ADME, organism-based; design: dose 400 mg, route oral; method in brief: as §2
[5] = Cmax in healthy human plasma at 800 mg, po administered as single dose measured after 120 hrs; type: ADME, organism-based; design: dose 800 mg, route oral; method in brief: as §2
[6] = Cmax in healthy human plasma at 1200 mg, po administered as single dose measured after 120 hrs; type: ADME, organism-based; design: dose 1200 mg, route oral; method in brief: as §2
[7] = Tmax in healthy human plasma at 400 mg, po administered as single dose measured after 120 hrs; type: ADME, organism-based
Method in brief: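 Fasted healthy adults (n = 6 per group) took one oral suspension dose. Plasma was sampled from predose through 0.25–120 h postdose and measured by validated LC-MS/MS (lower limit 1 ng/ml). Tmax was read directly from observed concentration–time data using actual sampling times and reported as median with range.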

[8] = Half life in healthy human plasma at 200 mg, po administered as single dose measured after 120 hrs; type: ADME, organism-based
[9] = Half life in healthy human plasma at 800 mg, po administered as single dose measured after 120 hrs; type: ADME, organism-based
[10] = Elimination rate constant in healthy human plasma at 100 mg, po administered as single dose measured after 120 hrs; type: ADME, organism-based
[11] = Elimination rate constant in healthy human plasma at 400 mg, po administered as single dose measured after 120 hrs; type: ADME, organism-based
[12] = Elimination rate constant in healthy human plasma at 1200 mg, po administered as single dose measured after 120 hrs; type: ADME, organism-based
[13] = Apparent oral clearance in healthy human plasma at 100 mg, po administered as single dose measured after 120 hrs; type: ADME, organism-based
Method in brief: (§3)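 Single oral suspension dose in fasted healthy adults (6 per group). Plasma was collected to 120 h and measured by LC-MS/MS (1–1,000 ng/ml). Apparent oral clearance was dose divided by AUC0-∞ (noncompartmental, linear-up/log-down trapezoid extrapolated with Clast/λz); the mean was reported.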

[14] = Apparent oral clearance in healthy human plasma at 400 mg, po administered as single dose measured after 120 hrs; type: ADME, organism-based; method in brief: as §3
[15] = Apparent oral clearance in healthy human plasma at 800 mg, po administered as single dose measured after 120 hrs; type: ADME, organism-based; method in brief: as §3
[16] = Apparent volume of distribution in healthy human plasma at 200 mg, po administered as single dose measured after 120 hrs; type: ADME, organism-based
[17] = Apparent volume of distribution in healthy human plasma at 400 mg, po administered as single dose measured after 120 hrs; type: ADME, organism-based
Homo sapiens [18] = assay: Renal clearance in healthy human assessed as cumulative amount excreted in urine at 400 mg, po administered as single dose measured after 48 hrs; type: ADME, organism-based; conditions: in vivo
Method in brief: (§4)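 Healthy adults (6 per dose) received a single fasted oral suspension dose. Urine was collected predose and over 0–2, 2–4, 4–6, 6–8, 8–12, 12–24 and 24–48 h intervals, volumes were recorded, and aliquots were stored at −20°C. Samples were assayed by LC-MS/MS. Ae0-48 is the summed volume × concentration over all intervals; the mean was reported.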

Homo sapiens [19] = assay: Renal clearance in healthy human assessed as cumulative amount excreted in urine at 1200 mg, po administered as single dose measured after 48 hrs; type: ADME, organism-based; conditions: in vivo; method in brief: as §4
[20] = Renal clearance in healthy human assessed as cumulative fraction excreted unchanged in urine at 200 mg, po administered as single dose measured after 48 hrs; type: ADME, organism-based; conditions: read-out: Fraction Recovered in urine
Method in brief: (§5)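 After a single oral fasted suspension dose in healthy adults (6 per group), urine was collected in intervals to 48 h and measured by LC-MS/MS. fe0-48 = Ae0-48 (summed interval volume × concentration) / dose × 100%; the mean was reported.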

[21] = Renal clearance in healthy human assessed as cumulative fraction excreted unchanged in urine at 400 mg, po administered as single dose measured after 48 hrs; type: ADME, organism-based; conditions: read-out: Fraction Recovered in urine
Method in brief: (§6)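 Urine collected predose and over 0–2, 2–4, 4–6, 6–8, 8–12, 12–24 and 24–48 h after a single oral suspension dose, given after an 8-h fast with no food for 4 h after. Volumes measured, stored at −20°C, EDP-420 quantified by LC-MS/MS. fe0-48 = Ae0-48/dose × 100%, where Ae0-48 is the sum of volume × concentration over the intervals. Six active subjects per dose.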

[22] = Renal clearance in healthy human assessed as cumulative fraction excreted unchanged in urine at 800 mg, po administered as single dose measured after 48 hrs; type: ADME, organism-based; conditions: read-out: Fraction Recovered in urine; method in brief: as §6
[23] = Renal clearance in healthy human assessed as cumulative fraction excreted unchanged in urine at 1200 mg, po administered as single dose measured after 48 hrs; type: ADME, organism-based; conditions: read-out: Fraction Recovered in urine; method in brief: as §5
[24] = Renal clearance in healthy human at 100 mg, po administered as single dose measured after 48 hrs; type: ADME, organism-based, Kidney; conditions: in vivo, read-out: CL_renal (converted)
Method in brief: (§7)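 Healthy adults (6 active per dose) got a single oral suspension dose after an 8-h fast, with food withheld 4 h. Urine over 0–48 h in intervals and serial EDTA plasma were assayed by validated LC-MS/MS, with plasma calibration from 1 to 1,000 ng/ml. CLR = Ae0-48 (urine volume × concentration summed) divided by plasma AUC0-48.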

[25] = Renal clearance in healthy human at 800 mg, po administered as single dose measured after 48 hrs; type: ADME, organism-based, Kidney; conditions: in vivo, read-out: CL_renal (converted); method in brief: as §7
[26] = Renal clearance in healthy human at 1200 mg, po administered as single dose measured after 48 hrs; type: ADME, organism-based, Kidney; conditions: in vivo, read-out: CL_renal (converted); method in brief: as §7
Streptococcus pneumoniae = assay: Antimicrobial activity against Streptococcus pneumoniae; type: functional
Homo sapiens [27] = assay: Toxicity in healthy human assessed as changes in direct and total bilirubin level at 100 to 1200 mg, po administered as single dose; type: organism-based; conditions: in vivo
Method in brief: (§8)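 Randomized, double-blind, placebo-controlled single ascending dose study with eight subjects per group (6 drug, 2 placebo of microcrystalline cellulose). Subjects were fasted before dosing. Safety labs were done at 120 h, with a full chemistry panel also at 72 and 96 h for the top dose. Final evaluation on day 8–10, with adverse events recorded.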

Homo sapiens [28] = assay: Toxicity in healthy human assessed as changes in prothrombin time at 100 to 1200 mg, po administered as single dose; type: organism-based; conditions: in vivo; method in brief: as §8
Homo sapiens [29] = assay: Toxicity in healthy human assessed as changes in physical parameters signs at 100 to 1200 mg, po administered as single dose; type: organism-based; conditions: in vivo
[30] = AUC (0 to infinity) in healthy human plasma at 400 mg, po administered as single dose measured after 120 hrs; type: ADME, organism-based; design: dose 400 mg, route oral, time infinity; method in brief: as §1

## CC[C@H]1OC(=O)[C@H](C)C(=O)[C@H](C)[C@@H](O[C@@H]2O[C@H](C)C[C@H](N(C)C)[C@H]2O)[C@@]2(C)C[C@@H](C)/C(=N\C(C)=O)[C@H](C)[C@@H](OC/C(=N\OCc3ccc(-n4cccn4)nc3)CO2)[C@]1(C)O [MODITHROMYCIN]
[1]
  AUC(0-inf): 38300 ng·h/mL
[2]
  AUC(0-t) at 120 h: 7650 ng·h/mL
[3]
  Cmax: 196 ng/mL
[4]
  Cmax: 542 ng/mL
[5]
  Cmax: 1070 ng/mL
[6]
  Cmax: 1080 ng/mL
[7]
  Tmax: 3.25 h
[8]
  half-life: 15.8 h
[9]
  half-life: 17.6 h
[10]
  k el at 120 h: 1.23e-05 s⁻¹
[11]
  k el at 120 h: 1.22e-05 s⁻¹
[12]
  k el at 120 h: 9.56e-06 s⁻¹
[13]
  CL/F: 485 mL/min
[14]
  CL/F: 463 mL/min
[15]
  CL/F: 393 mL/min
[16]
  Vd/F: 589 L
[17]
  Vd/F: 635 L
Homo sapiens [18]
  Amount Recovered in urine: 41.9 mg
Homo sapiens [19]
  Amount Recovered in urine: 70.1 mg
[20]
  dose excreted at 48 h: 12.3%
[21]
  dose excreted at 48 h: 10.5%
[22]
  dose excreted at 48 h: 11.4%
[23]
  dose excreted at 48 h: 5.84%
[24]
  CL renal at 48 h: 46.3 mL/min
[25]
  CL renal at 48 h: 57.5 mL/min
[26]
  CL renal at 48 h: 41.3 mL/min
Streptococcus pneumoniae
  MIC: 0.25 µg/mL (≈ 0.297 µM)
Homo sapiens [27]
  Activity: Non-toxic
Homo sapiens [28]
  Activity: Non-toxic
Homo sapiens [29]
  Activity: Non-toxic
[30]
  AUC(0-inf): 14400 ng·h/mL
